The source made the active and inactive calls. The calls are words filed in the database; no cut-off is given here.
Experiments:
[1] = target: T1, Urotensin-2 receptor (Homo sapiens) (UniProt Q9UKP6); test: (§1) Activity against human urotensin-2 receptor expressed in NIH3T3 cells; type: cell-based
T1 sequence (whole entry): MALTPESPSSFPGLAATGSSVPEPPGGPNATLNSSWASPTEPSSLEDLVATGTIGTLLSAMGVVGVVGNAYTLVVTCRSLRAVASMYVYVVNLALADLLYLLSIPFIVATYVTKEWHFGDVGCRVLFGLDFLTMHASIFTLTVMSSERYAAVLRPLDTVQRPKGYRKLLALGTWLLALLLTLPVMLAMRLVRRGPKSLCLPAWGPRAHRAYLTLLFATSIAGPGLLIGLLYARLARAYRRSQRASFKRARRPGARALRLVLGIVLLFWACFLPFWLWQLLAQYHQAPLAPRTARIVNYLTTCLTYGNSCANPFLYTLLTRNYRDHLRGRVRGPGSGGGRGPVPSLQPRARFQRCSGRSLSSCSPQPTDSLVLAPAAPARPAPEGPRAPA
Outline: (§2)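 R-SAT functional agonist assay. NIH-3T3 cells grown to 80% confluence in DMEM with 10% bovine calf serum, then transfected for 18 h with human UII receptor plus β-galactosidase marker. Cells frozen, thawed and plated in DMEM with 0.4% calf serum and 30% UltraCulture onto compound. Five-day incubation in 5% CO2, then reporter read at 420 nm. Eight doses in triplicate; pEC50 averaged over 2-6 determinations; efficacy normalized to UII as 100%.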

Urotensin-2 receptor = target: T2, Urotensin-2 receptor (Homo sapiens, UniProt Q9UKP6); test: as §1; type: cell-based; outline: as §2
T2 sequence (Q9UKP6 whole entry): T1 sequence (whole entry)

Row | Compound | Efficacy [1] | EC50 (Urotensin-2 receptor) | Log EC50 [1]
1 | Cc1ccsc1C(=O)OC(CCN(C)C)c1ccc(Cl)cc1 (configuration not stated) | 119% |  | 
2 | CN(C)CCC(OC(=O)Nc1ccc2ccccc2c1)c1ccc(Cl)cc1 (configuration not stated) | 89% | 525 nM | 
3 | CN(C)CCC(OC(=O)Nc1ccc(-c2ccccc2)cc1)c1ccc(Cl)cc1 (configuration not stated) | 58% | 269 nM | 
4 | COc1cccc(NC(=O)OC(CCN(C)C)c2ccc(Cl)cc2)c1 (configuration not stated) | 136% |  | 
5 | Cc1cc(C)c(C(=O)NC(CCN(C)C)c2ccc(Cl)cc2)cc1C (configuration not stated) | 159% |  | 
6 | CN(C)CCC(NC(=O)Nc1ccc2ccccc2c1)c1ccc(Cl)cc1 (configuration not stated) | 106% | 288 nM | 
7 | Cc1cccc(C(=O)NC(CCN(C)C)c2ccc(Cl)cc2)c1C (configuration not stated) | 159% |  | 
8 | COc1cccc(C(=O)NC(CCN(C)C)c2ccc(Cl)cc2)c1C (configuration not stated) | 179% |  | 
9 | CN(C)CCC(NC(=O)c1ccc2c(c1)OCO2)c1ccc(Cl)cc1 (configuration not stated) | 154% |  | 
10 | Cc1c(Cl)cccc1C(=O)NC(CCN(C)C)c1ccc(Cl)cc1 (configuration not stated) | 142% |  | 
11 | COc1ccc(NC(=O)OC(CCN(C)C)c2ccc(Cl)cc2)cc1 (configuration not stated) | 170% | 1660 nM | 
12 | CN(C)CCC(NC(=O)NCc1ccccc1)c1ccc(Cl)cc1 (configuration not stated) | 179% | 2000 nM | 
13 | CN(C)CCC(OC(=O)NCc1ccccc1)c1ccc(Cl)cc1 (configuration not stated) | 180% |  | 
14 | CN(C)CCC(NC(=O)Nc1ccc(C(F)(F)F)cc1)c1ccc(Cl)cc1 (configuration not stated) | 105% | 117 nM | 
15 | COc1ccc(C(=O)OC(CCN(C)C)c2ccc(Cl)cc2)cc1 (configuration not stated) | 84% | 2190 nM | 
16 | CN(C)CCC(OC(=O)c1ccc2ccccc2c1)c1ccc(Cl)cc1 (configuration not stated) | 49% |  | 
17 | CN(C)CCC(NC(=O)c1ccc(C(F)(F)F)cc1)c1ccc(Cl)cc1 (configuration not stated) | 115% | 77.6 nM | 
18 | CN(C)CCC(NC(=O)Nc1ccc(-c2ccccc2)cc1)c1ccc(Cl)cc1 (configuration not stated) | 91% | 145 nM | 
19 | CN(C)CCC(NC(=O)Nc1ccc(Oc2ccccc2)cc1)c1ccc(Cl)cc1 (configuration not stated) | 108% | 110 nM | 
20 | CN(C)CC[C@@H](NC(=O)c1ccc(-c2ccccc2)cc1)c1ccc(Cl)cc1 | 96% | 1450 nM | 
21 | COc1cccc(C(=O)OC(CCN(C)C)c2ccc(Cl)cc2)c1C (configuration not stated) | 88% | 1950 nM | 
22 | Cc1cccc(C(=O)OC(CCN(C)C)c2ccc(Cl)cc2)c1C (configuration not stated) | 91% | 1150 nM | 

Row | Compound | Efficacy [1] | EC50 (Urotensin-2 receptor) | Log EC50 [1]
23 | Cc1ccc(S(=O)(=O)NC(CCN(C)C)c2ccc(Cl)cc2)cc1 (configuration not stated) | 74% |  | 
24 | CN(C)CCC(NC(=O)c1ccccc1)c1ccc(Cl)cc1 (configuration not stated) | 158% |  | 
25 | Cc1c(Cl)cccc1C(=O)OC(CCN(C)C)c1ccc(Cl)cc1 (configuration not stated) | 118% |  | 
26 | Cc1ccc(C(=O)OC(CCN(C)C)c2ccc(Cl)cc2)cc1 (configuration not stated) | 56% |  | 
27 | CN(C)CCC1(c2ccc(Cl)cc2)Cc2ccccc2C(=O)O1 (configuration not stated) | 133% | 1120 nM | 
28 | CCc1ccccc1C(=O)N[C@@H](CCN(C)C)c1ccc(Cl)cc1 | 140% | 1020 nM | 
29 | Cc1cc(C)c(C(=O)OC(CCN(C)C)c2ccc(Cl)cc2)cc1C (configuration not stated) | 60% |  | 
30 | Cc1cc(Br)ccc1C(=O)OC(CCN(C)C)c1ccc(Cl)cc1 (configuration not stated) | 95% |  | 
31 | COc1ccccc1COC(CCN(C)C)c1ccc(Cl)cc1 (configuration not stated) |  |  | inactive
32 | Cc1ccccc1C(=O)OC(CCN(C)C)c1ccc(Cl)cc1 (configuration not stated) | 126% |  | 
33 | CO[C@@H](C(=O)N[C@H](CCN(C)C)c1ccc(Cl)cc1)c1ccccc1 | 112% | 5010 nM | 
34 | Cc1cc2c(cc1C)C(=O)OC(CCN(C)C)(c1ccc(Cl)cc1)C2 (configuration not stated) | 146% | 135 nM | 
35 | Cc1ccc(C)c(C(=O)OC(CCN(C)C)c2ccc(Cl)cc2)c1 (configuration not stated) | 86% |  | 
36 | COc1ccc(NC(=O)NC(CCN(C)C)c2ccc(Cl)cc2)cc1 (configuration not stated) | 195% | 2000 nM | 
37 | CN(C)CCC(OC(=O)c1cn(C)c2ccccc12)c1ccc(Cl)cc1 (configuration not stated) | 104% | 1510 nM | 
38 | Cc1ccccc1NC(=O)NC(CCN(C)C)c1ccc(Cl)cc1 (configuration not stated) | 175% |  | 
39 | CN(C)CCC(NC(=O)c1ccc(Oc2ccccc2)cc1)c1ccc(Cl)cc1 (configuration not stated) | 89% |  | 
40 | Cc1ccc(COC(CCN(C)C)c2ccc(Cl)cc2)cc1 (configuration not stated) |  |  | inactive
41 | CN(C)CCC(OC(=O)Nc1ccc(Oc2ccccc2)cc1)c1ccc(Cl)cc1 (configuration not stated) | 107% | 191 nM | 
42 | CN(C)CCC(OC(=O)Nc1ccc(C(C)(C)C)cc1)c1ccc(Cl)cc1 (configuration not stated) | 105% | 1820 nM | 
43 | CN(C)CCC(NC(=O)Cc1ccccc1)c1ccc(Cl)cc1 (configuration not stated) | 155% |  | 
44 | Cc1ccccc1NC(=O)OC(CCN(C)C)c1ccc(Cl)cc1 (configuration not stated) | 176% |  | 

Row | Compound | Efficacy [1] | EC50 (Urotensin-2 receptor) | Log EC50 [1]
45 | CN(C)CCC(NC(=O)Nc1ccc(C(C)(C)C)cc1)c1ccc(Cl)cc1 (configuration not stated) | 103% | 275 nM | 
46 | CN(C)CCC(OC(=O)c1ccc(-c2ccccc2)cc1)c1ccc(Cl)cc1 (configuration not stated) | 53% |  | 
47 | CN(C)CCC(NC(=O)c1ccc(N(C)C)cc1)c1ccc(Cl)cc1 (configuration not stated) | 150% |  | 
48 | COc1ccc(C(=O)NC(CCN(C)C)c2ccc(Cl)cc2)cc1 (configuration not stated) | 162% |  | 
49 | CN(C)CC[C@H](NC(=O)c1ccc2ccccc2c1)c1ccc(Cl)cc1 | 109% | 407 nM | 
50 | Cc1ccccc1C(=O)NC(CCN(C)C)c1ccc(Cl)cc1 (configuration not stated) | 175% |  | 
51 | CN(C)CCC(OC(=O)c1cccc2ccccc12)c1ccc(Cl)cc1 (configuration not stated) | 95% |  | 
52 | CN(C)CCC(NS(=O)(=O)c1ccc2ccccc2c1)c1ccc(Cl)cc1 (configuration not stated) |  |  | inactive
53 | COc1cccc(NC(=O)NC(CCN(C)C)c2ccc(Cl)cc2)c1 (configuration not stated) | 146% |  | 
54 | CN(C)CCC(OC(=O)c1cc2ccccc2n1C)c1ccc(Cl)cc1 (configuration not stated) | 73% | 1380 nM | 
55 | CN(C)CCC(OC(=O)Nc1ccc(C(F)(F)F)cc1)c1ccc(Cl)cc1 (configuration not stated) | 94% | 251 nM | 
56 | Cc1cccc(Cl)c1C(=O)NC(CCN(C)C)c1ccc(Cl)cc1 (configuration not stated) | 105% |  | 
57 | Cc1ccc(C(=O)NC(CCN(C)C)c2ccc(Cl)cc2)c(C)c1 (configuration not stated) | 147% |  | 
58 | CCc1ccccc1C(=O)OC(CCN(C)C)c1ccc(Cl)cc1 (configuration not stated) | 128% |  | 
59 | CN(C)CC[C@H](NC(=O)c1ccc(-c2ccccc2)cc1)c1ccc(Cl)cc1 | 116% | 32.4 nM | 
60 | CN(C)CCC(OC(=O)c1ccc(C(F)(F)F)cc1)c1ccc(Cl)cc1 (configuration not stated) | 47% | 1740 nM | 
61 | CO[C@@H](C(=O)N[C@@H](CCN(C)C)c1ccc(Cl)cc1)c1ccccc1 | 165% | 871 nM | 
62 | CN(C)CCC(NC(=O)c1ccc(-c2ccccc2)cc1)c1ccc(Cl)cc1 (configuration not stated) | 116% |  | 
63 | Cc1ccc(C)c(C(=O)NC(CCN(C)C)c2ccc(Cl)cc2)c1 (configuration not stated) | 164% |  | 
64 | CN(C)CCC(NS(=O)(=O)c1ccc(-c2ccccc2)cc1)c1ccc(Cl)cc1 (configuration not stated) |  |  | inactive

From ChEMBL document CHEMBL1146083, “Novel potent and efficacious nonpeptidic urotensin II receptor agonists” (J Med Chem, 2006)
